The text below walks through data of ChEMBL document CHEMBL2434894, “Pyranoxanthones: Synthesis, growth inhibitory activity on human tumor cell lines and determination of their lipophilicity in two membrane models” (Eur J Med Chem, 2013).

Series [1] deals with KB. The series can be described thus: Cytotoxicity against human KB cells. In kind it is functional, cell-based.
The nature of series [2]: Cytotoxicity against human BC1 cells. In kind it is functional, cell-based.
In series [3] the test system is NCI-H187. Description: Cytotoxicity against human NCI-H187 cells. It is filed as functional, cell-based.
Series [4] in a line: Cytotoxicity against human A375-C5 cells after 48 hrs by SRB assay. It is filed as functional. The following applies: A375-C5, 48 h. Put shortly:
(§1)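 Cells kept in RPMI-1640 with 5% heat-inactivated FBS at 37 °C and 5% CO2, used in exponential growth at >90% viability (Trypan blue). Seeded per well: MCF-7 and NCI-H460 5 × 10³, A375-C5 7.5 × 10³, HL-60 1 × 10⁴. After 24 h, serial dilutions (0–150, where possible) were given for 48 h; DMSO ≤0.25%. Plates were TCA-fixed (10% adherent, 16.7% HL-60), SRB-stained and read at 510 nm. GI50 taken from curves; mean ± SE, ≥3 experiments; doxorubicin as positive control.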
Background: Sulforhodamine B stains cellular protein and so reports cell mass.

The nature of series [5]: Partition coefficient, log Kp of the compound in micelle-HEPES buffer at pH 7.4. In kind it is physicochemical.
The nature of series [6]: Partition coefficient, log Kp of the compound in liposome-HEPES buffer at pH 7.4. In kind it is physicochemical. The following applies: artificial membrane.
Series [7] relates to HL-60. Description: Cytotoxicity against human HL60 cells after 48 hrs by SRB assay. The following applies: HL-60, 48 h. In kind it is functional. Put shortly: as §1
Series [8] has as its system L1210. Description: Cytotoxicity against mouse L1210 cells. In kind it is functional, cell-based.
Series [9] concerns NCI-H460. The series can be described thus: Cytotoxicity against human NCI-H460 cells after 48 hrs by SRB assay. It is filed as functional. The following applies: NCI-H460, 48 h. In a few lines:
as §1

For series [10], the system named is MCF7. The series can be described thus: Cytotoxicity against human MCF7 cells after 48 hrs by SRB assay. In kind it is functional. The following applies: MCF7, 48 h. In a few lines: as §1
The nature of series [11]: Cytotoxicity against Drosophila melanogaster S2 cells. It is filed as functional, cell-based.
Series [12] concerns SGC-7901. The series can be described thus: Cytotoxicity against human SGC7901 cells. In kind it is functional, cell-based.
The test system of series [13] is SMMC-7721. The series can be described thus: Cytotoxicity against human SMMC7721 cells. In kind it is functional, cell-based.
Series [14] concerns HCT-116. The series can be described thus: Cytotoxicity against human HCT116 cells. In kind it is functional, cell-based.

Converted amounts (≈) assume the structure as drawn.

A word on the IC50: it is the concentration needed to halve the response being measured. As for `CC(C)=CCc1c(O)cc2oc3cc(O)c4c(c3c(=O)c2c1O)CCC(C)(C)O4`, the IC50 is 3.9 µg/mL in series [1], 3.9 µg/mL (≈ 9.84 µM) in series [2] and 3.9 µg/mL (≈ 9.84 µM) in series [3].

As usually defined, the GI50 is the concentration that inhibits growth by half. Read a low GI50 as greater sensitivity of the cells. With `COc1cc2c(c3oc4ccccc4c(=O)c13)OC(C)(C)C=C2`, the results for the GI50 in series [4] and in series [7] were 69.5 µM and 9.6 µM, respectively. Besides, the figures for the “log Kp” value in series [5] and in [6] were 3.33 and 3.32, respectively.

Take `COc1ccc2c(=O)c3c(OC)c4c(c(OC)c3oc2c1OC)OC(C)(C)C=C4`: it took 4.23 µg/mL (≈ 10.6 µM) to reach half-maximal inhibition in series [8] (IC50).

Consider `COc1c2c(cc3oc4ccccc4c(=O)c13)CCC(C)(C)O2`, for which the values for the GI50 in series [4], in series [9] and in series [7] were greater than 150 µM, greater than 150 µM and 37.6 µM, respectively. Also, the “log Kp” value in series [5] is listed as 3.58; in series [6], 3.09.

In the case of `CC1(C)C=Cc2c(cc(O)c3c(=O)c4ccccc4oc23)O1`, in [5], the “log Kp” value is recorded as 4.02. In addition, the GI50 in [9] and in [10] was greater than 150 µM each time.

For the compound `CC1(C)C=Cc2c(cc3c(=O)c4ccccc4oc3c2O)O1`, the GI50 in series [4] was greater than 150 µM; in series [9], greater than 150 µM; in [7], greater than 70 µM; in [10] it was 108 µM. Further, the entries for the “log Kp” value in series [5] and in series [6] were 3.29 and 3.06, respectively.

Regarding `COc1c2c(cc3c(=O)c4ccccc4oc13)C=CC(C)(C)O2`, the GI50 in series [4], in series [9] and in [10] was greater than 150 µM in each case. Further, the “log Kp” value in series [5] worked out at 3.83; in series [6], 3.88.

Turning to `COc1cc(OC)c2c(=O)c3c(O)c4c(c(OC)c3oc2c1OC)OC(C)(C)C=C4`, half-maximal inhibition in [8] (IC50) required 3.51 µg/mL (≈ 8.47 µM).

As to `CC1(C)CCc2cc3oc4ccccc4c(=O)c3c(O)c2O1`, the GI50 in series [4] is greater than 150 µM; in series [9] it was greater than 150 µM; in series [7] it was 26.1 µM; in series [10], greater than 150 µM. The entries for the “log Kp” value in [5] and in [6] were 3.88 and 3.96, respectively.

Turning to `CC1(C)C=Cc2ccc3c(=O)c4ccccc4oc3c2O1`, the GI50 in series [4] worked out at 6.2 µM; in series [9], 32.9 µM; in series [7], 3.2 µM; in [10], 13.3 µM. The results for the “log Kp” value in series [5] and in series [6] were 3.5 and 3.42, respectively.

In the case of `COc1c2c(cc3oc4ccccc4c(=O)c13)C=CC(C)(C)O2`, the GI50 in series [4] is 47.4 µM; in series [9], 42.9 µM; in series [7], 9.6 µM. In addition, the “log Kp” value in series [5] amounted to 3.76; in [6] it was 3.54.

Compound `CC1(C)CCc2cc3oc4cc(O)cc(O)c4c(=O)c3c(O)c2O1` gave an IC50 in [11] of 6.3 µg/mL (≈ 19.2 µM).

Turning to `COc1c(O)cc2c(=O)c3c(O)c4c(cc3oc2c1CC=C(C)C)OC(C)(C)C=C4` [MANGLEXANTHONE], the IC50 in series [1] turned out to be 1.9 µM.

On to `CC1(C)C=Cc2c(ccc3oc4ccccc4c(=O)c23)O1`, for which the GI50 is 37.9 µM in [4], 44.5 µM in [9], 36.7 µM in [7] and 50.9 µM in [10]. The “log Kp” value stood at 4.1 in series [5] and 4.14 in [6].

`COc1c2c(cc3c(=O)c4ccccc4oc13)OC(C)(C)C=C2`: the “log Kp” value in series [5] is given as 4.07; in series [6], 3.94. Further, the GI50 in [7] was 11.8 µM.

On to `CC1(C)CCc2c(cc3oc4ccccc4c(=O)c3c2O)O1`, for which the “log Kp” value in [5] is given as 4.32.

Compound `COc1cccc2c1C(=O)c1c(O)c3c(c(O)c1C2=O)C[C@@](O)(C(=O)CO)C[C@@H]3O[C@H]1C[C@H](N)[C@H](O)[C@H](C)O1` [DOXORUBICIN] gave a GI50 in [7] of 0.028 µM.

In the case of `COc1cc2c(c3oc4ccccc4c(=O)c13)OC(C)(C)CC2`, the GI50 in series [4] was greater than 100 µM; in [7], 30.9 µM; in series [10], greater than 100 µM. The “log Kp” value in [5] was 3.46; in [6] it was 3.08.

As for `CC1(C)C=Cc2cc(O)c3c(=O)c4ccccc4oc3c2O1`, the GI50 is greater than 100 µM in [4] and 6.4 µM in series [7]. In addition, in series [5], the “log Kp” value stood at 4.08.

`CC1(C)CCc2cc(O)c3c(=O)c4ccccc4oc3c2O1`: the GI50 in series [4], in series [9], in series [7] and in [10] was greater than 50 µM in each case. Besides, in series [5], the “log Kp” value is given as 4.28.

In the case of `CC(C)=CCc1c2c(c3oc4cc(O)c(O)cc4c(=O)c3c1O)C=CC(C)(C)O2` [CUDRATRICUXANTHONE], the IC50 in [12], in series [13] and in series [14] was 4.1 µM throughout.

For the compound `CC1(C)CCc2c(cc(O)c3c(=O)c4ccccc4oc23)O1`, in series [5], the “log Kp” value amounted to 4.27.

On to `CC1(C)C=Cc2cc3oc4ccccc4c(=O)c3c(O)c2O1`, for which the GI50 was 29.6 µM in [4], 31.7 µM in series [9], 38.9 µM in [7] and 39.6 µM in [10]. Moreover, the “log Kp” value in [5] amounted to 4.15; in [6], 4.17.

For `CC1(C)C=Cc2c(cc3oc4ccccc4c(=O)c3c2O)O1`, the “log Kp” value in series [5] stood at 4.06. The GI50 in series [9] and in series [10] was greater than 150 µM each time.

In the case of `COc1c2c(cc3c(=O)c4ccccc4oc13)OC(C)(C)CC2`, the GI50 in series [4] turned out to be 42.5 µM; in [9] it was 47.3 µM; in [7], 31.8 µM; in series [10] it was 45.1 µM. The “log Kp” value is given as 3.88 in [5] and 3.92 in [6].
